According to ChEMBL document CHEMBL4808195, “Discovery of heterocyclic substituted dihydropyrazoles as potent anticancer agents” (Bioorg Med Chem Lett, 2021):
The source made the active and inactive calls. The calls are words filed in the database; no cut-off is given here.

Legend:
[1] = tested on: NCI-H1975; test: Anticancer activity against human NCI-H1975 cells assessed as inhibition of cell growth at 10 uM measured by SRB method; format: functional
[2] = tested on: MDA-MB-231; test: Anticancer activity against human MDA-MB-231 cells assessed as inhibition of cell growth at 10 uM measured by SRB method; format: functional
[3] = tested on: A549; test: Anticancer activity against human A549 cells assessed as inhibition of cell proliferation; format: functional, cell-based
[4] = tested on: HCC1806; test: Anticancer activity against human HCC1806 cells assessed as inhibition of cell growth at 10 uM measured by SRB method; format: functional
[5] = tested on: HeLa; test: Anticancer activity against human HeLa cells assessed as inhibition of cell proliferation; format: functional, cell-based
[6] = tested on: HCC1806; test: Anticancer activity against human HCC1806 cells assessed as inhibition of cell proliferation; format: functional, cell-based
[7] = tested on: HCT-116; test: Anticancer activity against human HCT-116 cells assessed as inhibition of cell proliferation; format: functional, cell-based
[8] = tested on: HCC1806; test: Cell cycle arrest in human HCC1806 cells assessed as decrease in cell population at G1 phase at 2.5 to 5 uM measured after 12 hrs by flowcytometry method; format: functional, cell-based; conditions: dose 2.5-5 µM
How it was run: (§1)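 HCC1806 cells were treated with the compound for 12 h. Cell-cycle distribution was determined by flow cytometry, and the phase fractions were quantified from experimental duplicates with SD.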

[9] = tested on: HCC1806; test: Cell cycle arrest in human HCC1806 cells assessed as increase in cell population at G2/M phase at 2.5 to 5 uM measured after 12 hrs by flowcytometry method; format: functional, cell-based; conditions: dose 2.5-5 µM; how it was run: as §1
[10] = tested on: HCC1806; test: Cell cycle arrest in human HCC1806 cells assessed as decrease in cell population at S phase at 2.5 to 5 uM measured after 12 hrs by flowcytometry method; format: functional, cell-based; conditions: dose 2.5-5 µM; how it was run: as §1
[11] = tested on: HCC1806; test: Anticancer activity against human HCC1806 cells assessed as inhibition of cell proliferation at 2 to 10 uM measured after 48 hrs by SRB assay; format: functional, cell-based; conditions: dose 2-10 µM
How it was run: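 HCC1806 cells were exposed to the compound for 24, 48 and 72 h. Proliferation inhibition rate was read by SRB assay at each time point. Experimental triplicates, shown with SD.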

[12] = tested on: HCC1806; test: Cell cycle arrest in human HCC1806 cells assessed as increase in p21 accumulation at 2.5 to 5 uM measured after 12 hrs by western blot assay; format: functional, cell-based; conditions: dose 2.5-5 µM
How it was run: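 HCC1806 cells were exposed to the compound for 12 h. p21 protein level was detected by immunoblotting, with β-actin as the loading control.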

Row | Compound | inhibition at 10 µM [1] | inhibition at 10 µM [2] | IC50 [3] | inhibition at 10 µM [4] | IC50 [5] | IC50 [6] | IC50 [7] | Activity [8] | Activity [9] | Activity [10] | Activity [11] | Activity [12]
1 | CN1CCN(c2ccc(C3=NN(S(=O)(=O)c4ccc(F)cc4)C(c4ccc(N(C)C)cc4)C3)cc2)CC1 (stereo not drawn) | 95.7% | 15.7% | 9.6 µM | 92.3% | > 10 µM | 6.1 µM | > 10 µM |  |  |  |  | 
2 | CN1CCN(c2ccc(C3=NN(C(=O)/C=C/c4ccccc4)C(c4ccc(N(C)C)cc4)C3)cc2)CC1 (stereo not drawn) | 81% | 35.9% | > 10 µM | 71% | > 10 µM | 9.05 µM | > 10 µM |  |  |  |  | 
3 | CN1CCN(c2ccc(C3=NN(C(=O)c4ccc(C(F)(F)F)cc4)C(c4ccc(N(C)C)cc4)C3)cc2)CC1 (stereo not drawn) | 93.2% | 55.4% | > 10 µM | 84.1% | > 100 µM | 5.4 µM | > 10 µM |  |  |  |  | 
4 | CN1CCN(c2ccc(C3=NN(S(=O)(=O)c4ccc(C#N)cc4)C(c4ccc(N(C)C)cc4)C3)cc2)CC1 (stereo not drawn) | 100% | 99.8% | 3.6 µM | 99.8% | 3 µM | 2.99 µM | 3.6 µM | Active | Active | Active | Active | Active
5 | CN1CCN(c2ccc(C3=NN(S(=O)(=O)c4ccc(Br)cc4)C(c4ccc(N(C)C)cc4)C3)cc2)CC1 (stereo not drawn) | 70.8% | 23.7% | > 10 µM | 87.1% | > 10 µM | 8.65 µM | > 10 µM |  |  |  |  | 
6 | CN(C)c1ccc(C2CC(c3ccc(-n4ccnc4)cc3)=NN2S(=O)(=O)c2ccc([N+](=O)[O-])cc2)cc1 (stereo not drawn) | 53% | 41.5% |  | 46.6% |  |  |  |  |  |  |  | 
